For 53 compounds, remaining nuclease activity results are on record in PubChem BioAssay AID602422 (The Scripps Research Institute Molecular Screening Center, 2012).

The structures appear in SMILES notation. Several values for one entry are separate records, joined by “and”; a condition that tells them apart may be missing. Identical values can stand only once. Activity calls are given as the source filed them.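 The calls were made as follows: active = remaining nuclease activity at or below 52% of the solvent-only control at any tested dose; inactive = above 52% at every tested dose.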

The experiment concerns ATP-dependent helicase/nuclease AddAB (Helicobacter pylori 26695). Briefly: remaining H. pylori AddAB nuclease activity – biochemical, radioactivity, purified enzyme, 100 µM, powder samples, late-stage follow-up (AID 602422). The settings on record: [3H]-dsDNA TCA-soluble nuclease assay, at 100 µM, stronger effect = lower value. The procedure, abridged: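 assay system = purified AddAB helicase-nuclease enzyme | medium = Tris-HCl pH 8.5, MgCl2, ATP | probe or stimulus = [3H] T7 dsDNA, 2 µg/mL | compound = nominal 100 µM, 5% DMSO | times = 20 min reaction, 37 °C | detection = scintillation counting of acid (TCA)-soluble radioactive DNA product | read-out basis = percent nuclease activity versus DMSO control, minus enzyme-free background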
On to `CC1(C)Cc2c(sc(NC(=O)c3ccco3)c2C#N)CO1`, for which the remaining nuclease activity is 69% (inactive).

As for `NC(=O)c1c(NC(=O)c2cnccn2)sc2c1CCCC2`, the remaining nuclease activity was 87% (inactive).

For `COC(=O)c1c(-c2cccc(C)c2)csc1NC(=O)c1cnccn1`, the remaining nuclease activity is 88% (inactive).

As to `N#Cc1c(NC(=O)c2cnccn2)sc2c1CCCC2`, the remaining nuclease activity is 10% and 36%.

With `CCn1cc(C(=O)O)c(=O)c2cnc(N3CCN(C(=S)NC(C)c4ccccc4)CC3)nc21` (stereo not drawn), the remaining nuclease activity was 13%.

Consider `CCn1cc(C(=O)O)c(=O)c2cnc(N3CCN(C(=S)Nc4ccccc4OC)CC3)nc21`, for which the remaining nuclease activity was 68% (inactive).

Take `CCn1cc(C(=O)O)c(=O)c2cnc(N3CCN(C(=S)Nc4ccccc4F)CC3)nc21`: the remaining nuclease activity was 74% (inactive).

Consider `CCn1cc(C(=O)O)c(=O)c2cnc(N3CCN(C(=S)NCc4ccccc4)CC3)nc21`, for which the remaining nuclease activity is 55% (inactive).

Turning to `CCC(C)(C)C1CCc2c(sc(NC(=O)c3cnccn3)c2C#N)C1` (stereo not drawn), the remaining nuclease activity is 103% (inactive).

Regarding `CC1CCc2c(sc(NC(=O)c3cnccn3)c2C#N)C1` (stereo not drawn), the remaining nuclease activity was 91% (inactive).

With `CCn1cc(C(=O)O)c(=O)c2cnc(N3CCN(C(=S)Nc4cccc(C(F)(F)F)c4)CC3)nc21`, the remaining nuclease activity is 8%.

For `CCn1cc(C(=O)O)c(=O)c2cnc(N3CCNCC3)nc21`, the remaining nuclease activity was 103% (inactive).

Take `CCn1cc(C(=O)O)c(=O)c2cc(F)c(N3CCN(C(=S)Nc4ccccc4C(F)(F)F)CC3)cc21`: the remaining nuclease activity is 51%.

On to `CC1CCc2c(sc(NC(=O)c3ccc([N+](=O)[O-])o3)c2N)C1` (stereo not drawn), for which the remaining nuclease activity was 128% (inactive).

Take `CCn1cc(C(=O)O)c(=O)c2cnc(N3CCN(C(=S)Nc4ccc5c(c4)OCO5)CC3)nc21`: the remaining nuclease activity is 46%.

In the case of `CCn1cc(C(=O)O)c(=O)c2cnc(N3CCN(C(=S)Nc4ccccc4C(F)(F)F)CC3)nc21`, the remaining nuclease activity is 90% (inactive).

With `CCn1cc(C(=O)O)c(=O)c2cnc(N3CCN(C(=S)NC(=O)c4cccc(C)c4)CC3)nc21`, the remaining nuclease activity was 95% (inactive).

Consider `CCn1cc(C(=O)O)c(=O)c2cnc(N3CCN(C(=S)NC(=O)c4ccco4)CC3)nc21`, for which the remaining nuclease activity was 89% (inactive).

As to `Cc1ccc(C(=O)Nc2sc3c(c2C#N)CCC3)o1`, the remaining nuclease activity is 98% (inactive).

Take `CCn1cc(C(=O)O)c(=O)c2cnc(N3CCN(C(=O)Nc4ccccc4)CC3)nc21`: the remaining nuclease activity was 92% (inactive).

`CCn1cc(C(=O)O)c(=O)c2cnc(N3CCN(C(=S)Nc4ccc5c(c4)OCCO5)CC3)nc21`: the remaining nuclease activity is 62% (inactive).

On to `CNC(=O)c1c(NC(=O)c2nc(SCc3ccccc3)ncc2Cl)sc2c1CCCC2`, for which the remaining nuclease activity is 21%.

For `Cc1sc(NC(=O)c2cnccn2)c(C(=O)OC(C)C)c1-c1ccccc1`, the remaining nuclease activity was 33%.

In the case of `N#Cc1c(NC(=O)c2ccccc2)sc2c1CCC2`, the remaining nuclease activity was 111% (inactive).

With `COC(=O)c1c(NC(=O)c2cnccn2)sc2c1CCCC2`, the remaining nuclease activity is 93% (inactive).

For the compound `CCn1cc(C(=O)O)c(=O)c2cnc(N3CCN(C(=S)NC(=O)c4cccnc4)CC3)nc21`, the remaining nuclease activity is 101% (inactive).

For the compound `CCn1cc(C(=O)O)c(=O)c2cnc(N3CCN(C(=S)Nc4ccccc4C)CC3)nc21`, the remaining nuclease activity is 81% (inactive).

Regarding `N#Cc1c(NC(=O)C2CC=CCC2C(=O)O)sc2c1CCC2` (stereo not drawn), the remaining nuclease activity was 92% (inactive).

On to `CCn1cc(C(=O)O)c(=O)c2cnc(N3CCN(C(=S)NC)CC3)nc21`, for which the remaining nuclease activity is 101% (inactive).

On to `C=CCNC(=S)N1CCN(c2ncc3c(=O)c(C(=O)O)cn(CC)c3n2)CC1`, for which the remaining nuclease activity is 93% (inactive).

For the compound `CCn1cc(C(=O)O)c(=O)c2cnc(N3CCN(C(=S)Nc4ccccc4)CC3)nc21`, the remaining nuclease activity is 83% (inactive).

With `N#Cc1c(NC(=O)c2ccc([N+](=O)[O-])o2)sc2c1CCCC2`, the remaining nuclease activity is 92% (inactive).

In the case of `CCn1cc(C(=O)O)c(=O)c2cnc(N3CCN(C(=S)Nc4ccc(F)cc4)CC3)nc21`, the remaining nuclease activity was 43%.

`CCn1cc(C(=O)O)c(=O)c2cnc(N3CCN(C(=S)NC(=O)c4ccccc4Cl)CC3)nc21`: the remaining nuclease activity is 93% (inactive).

In the case of `CCn1cc(C(=O)O)c(=O)c2cnc(N3CCN(C(=S)NC4CC5CCC4C5)CC3)nc21` (stereo not drawn), the remaining nuclease activity is 6%.

`CC1CCc2c(sc(NC(=O)c3cccs3)c2C#N)C1` (stereo not drawn): the remaining nuclease activity is 92% (inactive).

On to `N#Cc1c(NC(=O)c2ccc(-c3ccccc3[N+](=O)[O-])o2)sc2c1CCCC2`, for which the remaining nuclease activity was 73% (inactive).

`Cc1ccc(C(=O)Nc2sc3c(c2C#N)CCCCC3)o1`: the remaining nuclease activity was 72% (inactive).

With `CCn1cc(C(=O)O)c(=O)c2cc(F)c(N3CCN(C(=S)Nc4cccc(C(F)(F)F)c4)CC3)cc21`, the remaining nuclease activity was 9%.

In the case of `N#Cc1c(NC(=O)c2cnccn2)sc2c1CCCCCC2`, the remaining nuclease activity was 70% (inactive).

Turning to `CCn1cc(C(=O)O)c(=O)c2cnc(N3CCN(C(=S)Nc4ccccc4Cl)CC3)nc21`, the remaining nuclease activity is 74% (inactive).

With `CCn1cc(C(=O)O)c(=O)c2cnc(N3CCN(C(=S)Nc4ccc(Cl)cc4)CC3)nc21`, the remaining nuclease activity was 19%.

With `Cn1nccc1C(=O)Nc1sc2c(c1C#N)CCCC2`, the remaining nuclease activity was 71% (inactive).

Turning to `Cc1sc(NC(=O)c2ccc(Br)o2)c(C#N)c1C`, the remaining nuclease activity was 40%.

`CC1CCc2c(sc(NC(=O)c3ccc([N+](=O)[O-])o3)c2C#N)C1` (stereo not drawn): the remaining nuclease activity is 89% (inactive).

Turning to `Nc1c(NC(=O)c2ccc([N+](=O)[O-])o2)sc2c1CCCC2`, the remaining nuclease activity was 116% (inactive).

In the case of `N#Cc1c(NC(=O)c2cccc(F)c2)sc2c1CCCC2`, the remaining nuclease activity was 65% (inactive).

`N#Cc1c(NC(=O)c2ccccc2C(=O)O)sc2c1CCCC2`: the remaining nuclease activity was 55% (inactive).

Turning to `N#Cc1c(NC(=O)c2ccco2)sc2c1CCC2`, the remaining nuclease activity is 41%.

Regarding `CSc1ncc(Cl)c(C(=O)Nc2sc3c(c2C(=O)NC2CCS(=O)(=O)C2)CCC(C)C3)n1` (stereo not drawn), the remaining nuclease activity is 77% (inactive).

As to `COC(=O)c1c(-c2ccccc2)csc1NC(=O)c1cnccn1`, the remaining nuclease activity is 31%.

Consider `CSc1ncc(Cl)c(C(=O)Nc2sc3c(c2C#N)CCC(C)C3)n1` (stereo not drawn), for which the remaining nuclease activity was 100% (inactive).

As for `N#Cc1c(NC(=O)c2cc(-c3ccccc3)on2)sc2c1CCCC2`, the remaining nuclease activity is 42%.
